Source: publication PMC2831214 (Nature chemical biology, 2010)
Entries after “also recorded” stand apart in the source; their conditions may differ. Numbered stars: 1 amine (or outer) side, 2 acyl side, 3 side chain; on linkers, the order of the positions; unused ones are H or OH. Bridge positions count the residues as written; N and C are the ends. Square brackets hold non-standard residues; d marks the D form. Peptide text beside a SMILES is read from it. I, II: the chains in the order shown. Actinocin(9to1) = Cc1c2oc3c(C)ccc(C(=O)[*:1])c3nc-2c(C(=O)[*:2])c(N)c1=O; NMeV = CN[C@H](C(=O)O)C(C)C; Sar = CNCC(=O)O

How the values were obtained:
[1] = tested on: protein synthesis in HeLa cells; experiment: De novo protein synthesis by [35S]cysteine/methionine metabolic labeling; assay type: cell-based; details: for Effect on protein synthesis (translation): metabolic labeling 2 h
Summary of the method: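 HeLa cells were given varying concentrations of test compound with [35S]cysteine/methionine for 2 h. TCA-precipitated proteins were collected on PVDF membrane and scintillation counted. Cycloheximide served as translation-inhibitor control and actinomycin D as transcription-inhibitor control. Runs were in triplicate, with s.d. shown.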

[2] = tested on: RNA synthesis in HeLa cells; experiment: RNA synthesis; assay type: cell-based; details: [3H]uridine 2 h
Summary of the method: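 HeLa cells exposed to a range of test compound concentrations with [3H]uridine for 2 h. TCA-precipitated material on PVDF membrane quantified by scintillation counting. Actinomycin D and cycloheximide served as controls.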

[3] = tested on: rabbit reticulocyte lysate with rabbit β-globin RNA; experiment: Polysome profiles in vitro; assay type: biochemical; details: cell free system, 15 min
[4] = target: pre-assembled initiation complexes (Saccharomyces cerevisiae, UniProt P02406+P0CX27); experiment: Reconstituted translation elongation, tripeptide; assay type: biochemical; details: 200 µM
[5] = target: ribosome on rabbit β-globin mRNA (Oryctolagus cuniculus, UniProt G1SNY0+G1T040); experiment: Toeprinting on rabbit β-globin mRNA in rabbit reticulocyte lysate; assay type: biochemical; details: CHX 10 mM; LTM at 1/10,000th of the CHX concentration
HEK 293T cells = experiment: Polysome profiles in cells; assay type: cell-based; details: 30 min
[6] = target: eEF2-mediated translocation (Oryctolagus cuniculus, UniProt G1SNY0+G1T040); experiment: eEF2-dependent translocation; assay type: biochemical, rabbit; details: 200 µM compound
[7] = target: eEF1A-mediated binding of aminoacyl-tRNA to ribosomes (Oryctolagus cuniculus, UniProt G1SNY0+G1T040); experiment: eEF1A-dependent aminoacyl-tRNA binding; assay type: biochemical, rabbit; details: 200 µM compound
Summary of the method: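 89 pmol ribosomes in 20 mM HEPES pH 7.4, 100 mM KCl, 10 mM MgCl2, 1 mM DTT were mixed with 200 ng poly(U), 2.2 µg eEF1A, 150 µM GDPNP and 200 µM compound before 10 pmol [14C]Phe-tRNAPhe was added. After 10 min at 37 °C, samples were diluted, filtered through nitrocellulose, rinsed and scintillation counted (1 pmol = 1100 dpm).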

[8] = target: binding of deacylated tRNA to the E-site of ribosomes (Oryctolagus cuniculus, UniProt G1SNY0+G1T040); experiment: Deacylated tRNA binding to ribosomes; parameters: species or system rabbit
Summary of the method: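 Deacylated tRNA was 3′-end labelled with [32P] and diluted to 80,000 cpm/pmol. Inhibitor was at graded concentrations; 4 µM unlabelled deacylated tRNA was the control. Samples were diluted with 1 ml buffer, filtered through nitrocellulose, washed 5× and scintillation counted.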

[9] = tested on: HeLa, MDA-MB231 and Jurkat T cells; experiment: Cell proliferation screen by [3H]-thymidine incorporation; assay type: cell-based; details: 2.5 µM, 24 h
Summary of the method: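 Each of the three cell lines was exposed to test compound at 2.5 µM for 24 h. [3H]-thymidine was then applied to monitor cellular DNA synthesis as the proliferation read-out.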

P388 lymphoma = details: cited from earlier work
Candida = details: cited from earlier work
[10] = target: peptide bond formation on ribosomes (Oryctolagus cuniculus, UniProt G1SNY0+G1T040); experiment: Peptidyl transfer; assay type: biochemical, rabbit; details: LTM even at millimolar concentrations
[11] = target: ribosomes, eEF1A and eEF2 (Oryctolagus cuniculus, UniProt G1SNY0+G1T040); experiment: Polyphenylalanine synthesis on a poly; assay type: biochemical, rabbit; details: 200 µM
MDA MB 231 tumors = experiment: Mouse xenograft model; assay type: in vivo, female nude mice; details: 0.6 mg/kg every day for one month, intraperitoneal
Summary of the method: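 Two million MDA MB 231 cells were injected subcutaneously into female nude mice. Once tumours were palpable, mice received 0.6 mg/kg test compound or solvent alone daily for one month.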

breast cancer cell lines = experiment: Proliferation of breast cancer cell lines by [3H]thymidine incorporation; assay type: cell-based; details: array of breast cancer cell lines, 24 h
[12] = tested on: cap-dependent and EMCV, HCV, CrPV IRES-mediated translation; experiment: IRES dual luciferase reporter assay in rabbit reticulocyte lysate; assay type: biochemical; details: HCV and CrPV IRES reporters
MCF10A = experiment: Proliferation of non-tumorigenic breast cell line by [3H]thymidine incorporation; assay type: cell-based; details: 24 h
translation = details: cited from earlier work
translation in vitro = experiment: In vitro translation; assay type: biochemical

pre-assembled initiation complexes, sequence (P02406 2-149 limits assumed): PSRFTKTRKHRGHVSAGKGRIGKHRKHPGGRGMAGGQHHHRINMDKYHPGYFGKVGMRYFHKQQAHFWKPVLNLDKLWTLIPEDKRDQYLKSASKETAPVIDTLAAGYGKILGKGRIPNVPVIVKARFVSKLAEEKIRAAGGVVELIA
pre-assembled initiation complexes, sequence (P0CX27 2-106 limits assumed): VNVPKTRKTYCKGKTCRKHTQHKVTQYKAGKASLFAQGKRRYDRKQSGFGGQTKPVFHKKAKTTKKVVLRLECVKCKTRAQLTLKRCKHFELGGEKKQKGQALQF

## Cc1c2oc3c(C)ccc(C(=O)N[C@@H]4C(=O)N[C@H](C(C)C)C(=O)N5CCC[C@H]5C(=O)N(C)CC(=O)N(C)[C@@H](C(C)C)C(=O)O[C@@H]4C)c3nc-2c(C(=O)N[C@@H]2C(=O)N[C@H](C(C)C)C(=O)N3CCC[C@H]3C(=O)N(C)CC(=O)N(C)[C@@H](C(C)C)C(=O)O[C@@H]2C)c(N)c1=O [Actinomycin D, reference compound] (I: T[dV]P[Sar][NMeV] / II: T[dV]P[Sar][NMeV]; ester I:1-I:C, II:1-II:C; linker I:N-II:N via Actinocin(9to1))
[1]
  Effect on protein synthesis (translation): concomitantly blocked transcription and translation
[2]
  Effect on transcription: concomitantly blocked transcription and translation

## C[C@@H]1C[C@@H]([C@H](O)CC2CC(=O)NC(=O)C2)C(=O)[C@@H](C)C1 [CHX, cycloheximide, reference compound]
[1]
  Effect on protein synthesis (translation): strongly inhibited translation
[3]
  Effect on polysome profile in vitro: causing accumulation of 80S ribosomes
[4]
  Effect on tripeptide formation: similar, albeit less pronounced effect
[5]
  Toeprint titration, ribosome arrest: about half the ribosomal population to stop at the very first codon
HEK 293T cells
  Effect on polysome profile in cells: little difference between CHX and solvent control
[6]
  Effect on eEF2-mediated translocation (phenylalanyl puromycin formation): inhibited phenylalanyl puromycin formation
[2]
  Effect on transcription: only affected transcription at very high doses
[7]
  Effect on eEF1A-mediated binding of aminoacyl-tRNA: not inhibited
[8]
  Concentration causing a detectable decrease in the amount of bound tRNA: 10 mM

## CO[C@@H](/C=C/CC/C=C/C(=O)O)[C@@H](O)[C@H](C)[C@@H](O)/C(C)=C/[C@H](C)C(=O)CCCC1CC(=O)NC(=O)C1 [Dorrigocin B]
[1]
  Effect on protein synthesis (translation): no inhibitory effect; also recorded: abolished any inhibitory activity
[9]
  Inhibition of cell proliferation ([3H]-thymidine incorporation): neither compound affected cell proliferation

## CO[C@H]1/C=C/CC/C=C/C(=O)O[C@@H](/C(C)=C/[C@H](C)C(=O)CCCC2CC(=O)NC(=O)C2)[C@@H](C)[C@@H]1O [Isomigrastatin, isomigrastatin]
[1]
  Effect on protein synthesis (translation): exclusively inhibited protein synthesis
[2]
  Effect on transcription: without a significant impact on transcription
[9]
  Inhibition of cell proliferation ([3H]-thymidine incorporation): highly active

## C/C(=C\[C@H](C)C(=O)C[C@H](O)CC1CC(=O)NC(=O)C1)[C@@H]1OC(=O)/C=C/CC/C=C/C=C\[C@@H]1C [LTM, lactimidomycin]
[1]
  Potency as inhibitor of translation relative to CHX: about 10 fold
  Effect on protein synthesis (translation): exclusively inhibited protein synthesis
[3]
  Effect on polysome profile in vitro: causing accumulation of 80S ribosomes
P388 lymphoma
  Survival of mice with P388 lymphoma: extended the survival
[4]
  Effect on tripeptide formation: greatly slowed down tripeptide formation
[5]
  Toeprint titration, ribosome arrest: arrested the ribosome on the start codon
Candida
  Sensitivity of Candida: resistant
[10]
  Effect on peptide bond formation (methionyl-puromycin): did not affect peptide bond formation
HEK 293T cells
  Effect on polysome profile in cells: large increase in 80S ribosomes accompanied by depletion of polysomes
[11]
  Effect on polyphenylalanine synthesis: inhibited polyphenylalanine synthesis
[6]
  Effect on eEF2-mediated translocation (phenylalanyl puromycin formation): inhibited phenylalanyl puromycin formation
MDA MB 231 tumors
  Effect on tumor growth in vivo: appreciable effect on tumor growth
[2]
  Effect on transcription: without a significant impact on transcription
Breast cancer cell lines
  IC50 concentrations, cell growth: low nanomolar range
[12]
  Effect on cap-dependent and IRES-mediated translation: inhibited translation from all three constructs to a similar degree
[7]
  Effect on eEF1A-mediated binding of aminoacyl-tRNA: not inhibited
MCF10A
  Inhibition of growth of non-tumorigenic cells: higher doses were necessary
[9]
  Inhibition of cell proliferation ([3H]-thymidine incorporation): most potent inhibitor of cell proliferation; also recorded: highly active

## CO[C@H]1/C=C/CC/C=C/C(=O)O[C@H]([C@H](C)C(=O)CCCC2CC(=O)NC(=O)C2)/C(C)=C\[C@@H](C)[C@@H]1O [Migrastatin, migrastatin]
[1]
  Effect on protein synthesis (translation): no inhibitory effect
[9]
  Inhibition of cell proliferation ([3H]-thymidine incorporation): neither compound affected cell proliferation

## CC(/C=C/C(C)=C/[C@@H]1Cc2nc(cs2)[C@@H](C)C[C@@H](N)CC(=O)O[C@@H](C)C/C(C)=C/C=C\C(=O)O1)=C\CN(C)C [PatA, Pateamine A, reference compound]
[12]
  Effect on cap-dependent and IRES-mediated translation: allowed translation off the HCV IRES

## CSC[S@+]([O-])C[C@H](CO)NC(=O)/C=C/c1c(C)[nH]c(=O)[nH]c1=O [Sparsomycin, reference compound]
[10]
  Effect on peptide bond formation (methionyl-puromycin): prevented methyionyl-puromycin synthesis

## C=C/C(C)=C/[C@H](C)C(=O)C[C@H](O)CC1CC(=O)NC(=O)C1 [Streptimidone]
translation
  Inhibition of translation: inhibits translation

## C/C(=C\[C@H](C)C(=O)C[C@H](O)CC1CC(=O)NC(=O)C1)[C@@H]1OC(=O)CCCC/C=C/C=C\[C@@H]1C [compound 7, 2H Lactimidomycin]
[9]
  Inhibition of cell proliferation ([3H]-thymidine incorporation): highly active

## CO[C@H]1/C=C/CC/C=C/C(=O)O[C@@H](/C(C)=C/[C@H](C)C(=O)/C=C/CC2CC(=O)NC(=O)C2)[C@@H](C)[C@@H]1O [compound 8, Didehydro Isomigrastatin]
[9]
  Inhibition of cell proliferation ([3H]-thymidine incorporation): highly active

## CCOC(=O)CO[C@@H](CC(=O)[C@@H](C)/C=C(\C)[C@@H]1OC(=O)/C=C/CC/C=C/C=C\[C@@H]1C)CC1CC(=O)NC(=O)C1 [compound 36, Ethylacetyl-Lactimidomycin]
Translation in vitro
  Effect of modification on translation inhibitory activity of LTM: did not significantly decrease the activity
